Here are results for 167 variants from the RNAGym collection of RNA variant scans (doi:10.1126/science.aae0568).

Variants at the floor of the assay were thinned out.

B1: tRNA (parent)
chain: GUUCCGUUGGCGUAAUGGUAACGCGUCUCCCUCCUAAGGAGAAGACUGCGGGUUCGAGUCCCGUACGGAACG

In the data set the parent is B1. The data set can be described thus: yeast fitness relative to wild type (ratio to wild type); higher = fitter; tRNA-Arg(CCU), competitive growth, 37 C, YPD. A digest of the protocol: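 For this measurement, the tRNA-Arg(CCU) gene was varied by chemical synthesis at a 3% per-site mutation rate across 69 sites, and each variant was placed at the native genomic locus in Saccharomyces cerevisiae. The pooled strains went through a 24-hour competition in YPD at 37°C in six parallel replicates, with amplicons from start and end populations read by 100-nucleotide paired-end sequencing. Darwinian fitness relative to wild type followed from the change in each genotype's frequency. Genotypes needed ≥ 100 starting reads, and estimates < 0.5 were set to 0.5.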
For G6A G10C C30A U32C A69U, the yeast fitness is 0.586. As to G6A U35A G67C, the yeast fitness is not above 0.5. As to G6A G10A C30U C60G, the yeast fitness was not above 0.5. The same measure for G6C A57G A65G C66U: 0.537; for G6A U16C C27G C33A G38C A42G: not above 0.5; for G6A G68A: 0.896. The result for G6A G68U reads 0.934; that for G6A U13G C22A U26A C29G C34G G50C, not above 0.5; that for G6C C24G C27G C29A C34U U53A A70G, not above 0.5. Consider G6A C31G G50A, for which the yeast fitness was 0.61. The result for G6A U35A C62A C66G reads 0.694; that for G6A C31G A65G, 0.547.

Consider G6C C11G G44C, for which the yeast fitness was not above 0.5. The result for G6C A21G A57C reads not above 0.5; that for G6C C11U G56C A69C, not above 0.5; that for G6A G41C, 0.863. The result for G6A U13A A14G A42U G48C G67C reads not above 0.5; that for G6A U8A G44C A57U, not above 0.5; that for G6A G9C A21C C30U A45U C55A, 0.517. Turning to G6A G48A, the yeast fitness is 0.886.

Take G6C A14G U35G: the yeast fitness is 0.605. The same measure for G6A C62G: 0.827; for G6A C31G C61U: not above 0.5. For the variant G6A C27G A45G, the yeast fitness is 0.521. The result for G6C C24U C46G reads 0.586; that for G6A G51C A57G C61U A65C, not above 0.5; that for G6A C31G C34U C46U G56A, not above 0.5. For G6A C34G A37U C49G, the yeast fitness worked out at 0.532.

With G6A U8C, the yeast fitness amounted to 0.792. The same measure for G6C C22G C27G A45U A57G A70G: not above 0.5; for G6A C30U U54A: not above 0.5. The same measure for G6A U19C G41C: 0.67; for G6C C11U A21C G52A C61A G67C: not above 0.5. For G6A G23C A37U A57G A65C, the yeast fitness is not above 0.5.

As for G6C C11U C31G A36G, the yeast fitness was determined as 0.66. Take G6A C27G A36C A42C A57U U64A A70C: the yeast fitness is not above 0.5.

Turning to G6A G12A A21G C46A, the yeast fitness is 0.636. The same measure for G6C A21U: 0.673; for G6A G12A A70U: 0.656; for G6A C24U G58A: 0.67. On to G6A C27U A42U, for which the yeast fitness was not above 0.5. The result for G6A C24U A65C reads not above 0.5. Take G6A U19C U28G U32A G38C: the yeast fitness is not above 0.5. Take G6C A37C G51A U53C C62A A70C: the yeast fitness was not above 0.5. The result for G6A C27G G38C A65C reads 0.595; that for G6A G23C A37U A57G A65C A70U, not above 0.5; that for G6A U8C G18C A21C C33A, not above 0.5.

Take G6A G39C U54C: the yeast fitness was not above 0.5. G6A G9C C31U: the yeast fitness was not above 0.5.

Consider G6A C24U A37G C61G C66U A69U, for which the yeast fitness is not above 0.5. Take G6C A14G A20C: the yeast fitness worked out at 0.501. The result for G6A G10C A20G C22U G38C C61G reads not above 0.5; that for G6A G12C A36C, not above 0.5. The same measure for G6C A37G A70C: not above 0.5; for G6C A45G: 0.823; for G6C A21U C61G A69C: not above 0.5.

As for G6A C24U U28A C60U, the yeast fitness was not above 0.5.

With G6C A14U A70C, the yeast fitness was 0.591. With G6A G12C C27A A37G C49U, the yeast fitness is not above 0.5. Regarding G6A C34G U59A, the yeast fitness is 0.547. The same measure for G6A C49U G58A: 0.654; for G6A C31G C34G A43U G68C A69G: not above 0.5. The same measure for G6A U19G C33U C34U: not above 0.5; for G6C A36C A65C G67A: not above 0.5; for G6A U8A C22G U47A A70C: not above 0.5.

As for G6A C33A U35A G68C, the yeast fitness is not above 0.5.

In the case of G6A G9A C29U C46U G67C, the yeast fitness was not above 0.5. For the variant G6A C29G A69C, the yeast fitness was not above 0.5.

G6A G38A U47A C60G: the yeast fitness is not above 0.5. The result for G6A U47A C61U reads 0.57; that for G6A C24U C61G G68U, not above 0.5; that for G6A C33A G58A G63C, not above 0.5. The same measure for G6C A21G U32C G48A: 0.716; for G6A U35G A43C G51A: not above 0.5; for G6A G9C C27A C31A: not above 0.5. The same measure for G6A G9C C11G C22A C30U C31G G67U: not above 0.5; for G6A C27U C29A: not above 0.5; for G6C: 1. Turning to G6A C30A C31G G39C, the yeast fitness is 0.534.

In the case of G6A G9C A42U A43U A65G G68A A70C, the yeast fitness is 0.663.

On to G6A U8C G10C, for which the yeast fitness is not above 0.5. G6A G9C C46G: the yeast fitness came to 0.561.

On to G6C A15U A43U A65U, for which the yeast fitness was not above 0.5. Turning to G6C A14G A20C G68C, the yeast fitness was not above 0.5. The result for G6C A43U reads 0.831. As for G6C A43C, the yeast fitness worked out at 0.739. The result for G6A U8C A69C reads 0.678; that for G6A U13A A14G G41C, not above 0.5. The same measure for G6A C27G G38C: not above 0.5; for G6A C31U G51A: 0.599; for G6A U19C C30G A69C: not above 0.5. The result for G6C A42C C49U C62U reads not above 0.5; that for G6C A43C G50A, not above 0.5; that for G6C C24A C31U G38C, not above 0.5. Turning to G6A C31U A43U, the yeast fitness is 0.529. The result for G6A C33U G50A G52C A65C reads not above 0.5; that for G6A C29A A37U G67C, not above 0.5.

Consider G6A G17A C27U C31G C66G, for which the yeast fitness was not above 0.5.

Consider G6C C11A U32A A42G C55U C61U, for which the yeast fitness is not above 0.5.

In the case of G6A U28A G51A A57U, the yeast fitness is not above 0.5. G6A C33G C34G C60A A69U: the yeast fitness was not above 0.5. The same measure for G6A C34G A37G G67U: not above 0.5; for G6A U26G C30U G52A: not above 0.5. As to G6A G12A C27G G68C A70U, the yeast fitness was determined as 0.549. The same measure for G6A G18A G41C: not above 0.5; for G6C A65G C66U: 0.84; for G6A C33G G48A U54C C66G A70C: not above 0.5. The same measure for G6C C24U G38C A40G U47C: not above 0.5.

Take G6A C29A G67C: the yeast fitness is not above 0.5. The same measure for G6A G23C G68A: not above 0.5; for G6A U13G C27U C30A G44C C46U: not above 0.5. The result for G6A U8C G10A U19C G41A U47C reads not above 0.5; that for G6A G52A G68C, 0.609. On to G6A C61U G63C, for which the yeast fitness was not above 0.5.

Turning to G6A U28C A45G, the yeast fitness is 0.781. For G6C A57C A65U, the yeast fitness is not above 0.5. Regarding G6A G67U, the yeast fitness turned out to be 0.814. The result for G6A G67C reads 0.963. G6A C29U A42U A43U C55G: the yeast fitness is not above 0.5. The same measure for G6A U8G U13A C30U G39C C55G: not above 0.5; for G6A C30A G39A U47A G63C: not above 0.5; for G6A G12A C34U G41A: 0.556. The same measure for G6A C24U U26G C34A C46G G56A C66U: not above 0.5; for G6A C33G C34G A69U: not above 0.5.

For the variant G6A G9A, the yeast fitness amounted to 0.969.

G6A G9U: the yeast fitness was 0.774.

As for G6A C29A U32C A42U G67A, the yeast fitness is not above 0.5. Take G6A G25C C34U C46A: the yeast fitness is not above 0.5. The result for G6C A45C G67C reads 0.536; that for G6A C30U A37G, not above 0.5; that for G6A G18C C61G, 0.563. The result for G6A C55U G58A G67A reads not above 0.5; that for G6A C31G A70C, 0.553. In the case of G6A C60A G67C, the yeast fitness came to 0.536. Regarding G6A U13A U19C A40U G67A, the yeast fitness was not above 0.5. The result for G6A G9C C31U C62U G68C reads not above 0.5; that for G6A C33G U47A U64G, 0.558. The same measure for G6A G12C G18C G41A A43G G48A: not above 0.5. In the case of G6C A42C, the yeast fitness stood at 0.808. The same measure for G6A C27G: 0.758; for G6A C34A C46U A65C: not above 0.5; for G6A U19C: 0.99. The same measure for G6A U19A: 0.973; for G6A G38A C61A: not above 0.5; for G6C C24U A65C: not above 0.5. On to G6C C24A A69U, for which the yeast fitness was not above 0.5.

Take G6A G23A C27U C60G G67A: the yeast fitness was not above 0.5.

As to G6A C24U G67A, the yeast fitness came out at 0.72. The result for G6A C29G U32C A69C reads not above 0.5.

G6A U54C A57U G58A A65U: the yeast fitness was not above 0.5.

On to G6A C31A A37C, for which the yeast fitness was not above 0.5. The same measure for G6A C29U: 0.748; for G6A C29G: 0.634; for G6A G17A A69U: 0.551. For G6A G12A U16C, the yeast fitness was determined as 0.537. For the variant G6A U7G U26C G52A C55U, the yeast fitness was not above 0.5. The same measure for G6A G41A C60G A65G: 0.618; for G6A G9A C24G U35A G48C: not above 0.5; for G6A U26A C33A G51C C62U: 0.591. For G6C A14C C31G A42U A43G, the yeast fitness is not above 0.5.

Consider G6A U7A C60G, for which the yeast fitness is not above 0.5. Regarding G6A C30G, the yeast fitness amounted to 0.711. Consider G6A G17C G18C A45G G58C C66U, for which the yeast fitness was not above 0.5. The result for G6C C24A U28A C34U reads not above 0.5; that for G6C C11A C66G, 0.592. The result for G6A G44A reads 0.737; that for G6A C27G C31G G50A A70U, not above 0.5.
